This note sets out measurements from ChEMBL document CHEMBL3045347, “Natural products-based insecticidal agents 5. Design, semisynthesis and insecticidal activity of novel 4'-substituted benzenesulfonate derivatives of 4-deoxypodophyllotoxin against Mythimna separata Walker in vivo” (2010).

Assay [1] deals with Mythimna separata. The experiment in a line: In vivo insecticidal activity against pre-third-instar larval stage of Mythimna separata (Oriental armyworm) in corn leaves assessed as induction of molting to abnormal pupae at 1 mg/ml treated for 3 secs before larval infestation on corn leaves measured after 48 hr by leaf-dipping method. It is filed as functional, organism-based. In short, it runs like this:
(§1)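 Leaf-dipping bioassay on pre-third-instar Mythimna separata larvae, with compounds applied at 1 mg/mL. Toosendanin, a commercial insecticide from Melia azedarach, served as the positive control.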

The test system of assay [2] is Mythimna separata. The experiment in a line: In vivo insecticidal activity against pre-third-instar larval stage of Mythimna separata (Oriental armyworm) in corn leaves assessed as induction of larval immobility at 1 mg/ml treated for 3 secs before larval infestation on corn leaves measured after 48 hr by leaf-dipping method. Format: functional, organism-based. The method in brief:
as §1

The subject of assay [3] is Mythimna separata. The experiment in a line: In vivo insecticidal activity against pre-third-instar larval stage of Mythimna separata (Oriental armyworm) in corn leaves assessed as corrected mortality rate at 1 mg/ml treated for 3 secs before larval infestation on corn leaves measured after 30 days by leaf-dipping method. It is filed as functional. The settings on record: 720 h. The method in brief: as §1

In assay [4] the test system is Mythimna separata. The experiment in a line: In vivo insecticidal activity against pre-third-instar larval stage of Mythimna separata (Oriental armyworm) in corn leaves assessed as inhibition of larval pupation at 1 mg/ml treated for 3 secs before larval infestation on corn leaves by leaf-dipping method. It is filed as functional, organism-based. The method in brief: as §1

Assay [5] relates to Mythimna separata. The experiment in a line: In vivo insecticidal activity against pre-third-instar larval stage of Mythimna separata (Oriental armyworm) in corn leaves assessed as inhibition of adult emergence at 1 mg/ml treated for 3 secs before larval infestation on corn leaves by leaf-dipping method. It is filed as functional, organism-based. The method in brief:
as §1

Assay [6] relates to Mythimna separata. The experiment in a line: In vivo insecticidal activity against pre-third-instar larval stage of Mythimna separata (Oriental armyworm) in corn leaves assessed as corrected mortality rate at 1 mg/ml treated for 3 secs before larval infestation on corn leaves measured after 10 days by leaf-dipping method. It is filed as functional. The settings on record: 240 h. The method in brief:
as §1

Assay [7] relates to Mythimna separata. Briefly: In vivo insecticidal activity against pre-third-instar larval stage of Mythimna separata (Oriental armyworm) in corn leaves assessed as reduction in larval movement at 1 mg/ml treated for 3 secs before larval infestation on corn leaves measured after 24 hr by leaf-dipping method. It is filed as functional, organism-based. In short, it runs like this:
as §1

Assay [8] relates to Mythimna separata. The experiment in a line: In vivo insecticidal activity against pre-third-instar larval stage of Mythimna separata (Oriental armyworm) in corn leaves assessed as induction of loss of body liquid at 1 mg/ml treated for 3 secs before larval infestation on corn leaves measured after 48 hr by leaf-dipping method. Format: functional, organism-based. The method in brief: as §1

For assay [9], the system named is Mythimna separata. The experiment in a line: In vivo insecticidal activity against pre-third-instar larval stage of Mythimna separata (Oriental armyworm) in corn leaves assessed as corrected mortality rate at 1 mg/ml treated for 3 secs before larval infestation on corn leaves measured after 20 days by leaf-dipping method. It is filed as functional. The settings on record: 480 h. In short, it runs like this:
as §1

What is called mortality is the share of the test organisms that died.

Activity calls are given as the source filed them. The rule behind the calls is not given here.

For `COc1cc([C@@H]2c3cc4c(cc3C[C@H]3COC(=O)[C@@H]32)OCO4)cc(OC)c1OS(=O)(=O)c1ccc(C)cc1`, the result in assay [1], in [2], in assay [4], in assay [5], in [7] and in [8] was Active. Also, the mortality at 1000 µg/mL worked out at 21.4% in assay [3], 3.3% in assay [6] and 10.3% in assay [9].
Turning to `COc1ccc(S(=O)(=O)Oc2c(OC)cc([C@@H]3c4cc5c(cc4C[C@H]4COC(=O)[C@@H]43)OCO5)cc2OC)cc1`, the result in assay [1], in [2], in assay [4], in assay [5], in [7] and in [8] was Active. The mortality at 1000 µg/mL worked out at 46.4% in [3], 33.3% in assay [6] and 37.9% in assay [9].
As for `COc1cc([C@@H]2c3cc4c(cc3C[C@H]3COC(=O)[C@@H]32)OCO4)cc(OC)c1OC` [DESOXYPODOPHYLLOTOXIN], the result in assay [1], in [2], in assay [4], in assay [5], in assay [7] and in assay [8] was Active. In addition, the mortality at 1000 µg/mL in assay [3] stood at 39.3%; in assay [6] it was 16.7%; in assay [9], 20.7%.
Take `CC(=O)O[C@@H]1C[C@H](O)[C@@]23CO[C@@H](O)[C@]1(C)[C@@H]2C[C@@H](O)[C@]1(C)[C@@H]3C(=O)[C@H](OC(C)=O)[C@@]2(C)[C@H](c3ccoc3)C[C@H]3O[C@]321` [TOOSENDANIN]: the mortality at 1000 µg/mL was determined as 46.4% in [3], 30% in assay [6] and 34.5% in [9].
On to `COc1cc([C@@H]2c3cc4c(cc3C[C@H]3COC(=O)[C@@H]32)OCO4)cc(OC)c1OS(=O)(=O)c1ccc(Br)cc1`, for which the outcome in [1], in assay [2], in assay [4], in assay [5], in assay [7] and in assay [8] was Active. Besides, the mortality at 1000 µg/mL in [3] came out at 50%; in [6], 20%; in [9], 31%.
`COc1cc([C@@H]2c3cc4c(cc3C[C@H]3COC(=O)[C@@H]32)OCO4)cc(OC)c1OS(=O)(=O)c1ccccc1`: the outcome in [1], in assay [2], in assay [4], in [5], in [7] and in assay [8] was Active. In addition, the mortality at 1000 µg/mL in assay [3] turned out to be 35.7%; in [6], 16.7%; in assay [9] it was 13.8%.
As for `COc1cc([C@@H]2c3cc4c(cc3C[C@H]3COC(=O)[C@@H]32)OCO4)cc(OC)c1OS(=O)(=O)c1ccc(Cl)cc1`, the outcome in assay [1], in assay [2], in assay [4], in [5], in assay [7] and in [8] was Active. Further, the mortality at 1000 µg/mL in assay [3] was 25%; in assay [6] it was 10%; in assay [9] it was 10.3%.
For the compound `COc1cc([C@@H]2c3cc4c(cc3C[C@H]3COC(=O)[C@@H]32)OCO4)cc(OC)c1OS(=O)(=O)c1ccc(Cl)c([N+](=O)[O-])c1`, the result in assay [1], in [2], in [4], in [5], in assay [7] and in assay [8] was Active. The mortality at 1000 µg/mL was 42.9% in assay [3], 3.3% in [6] and 20.7% in assay [9].
Consider `COc1cc([C@@H]2c3cc4c(cc3C[C@H]3COC(=O)[C@@H]32)OCO4)cc(OC)c1OS(=O)(=O)c1cccc([N+](=O)[O-])c1`, for which the result in assay [1], in assay [2], in assay [4], in assay [5], in assay [7] and in [8] was Active. The mortality at 1000 µg/mL amounted to 60.7% in assay [3], 26.7% in assay [6] and 27.6% in [9].
On to `COc1cc([C@@H]2c3cc4c(cc3C[C@H]3COC(=O)[C@@H]32)OCO4)cc(OC)c1O` [4'-DEMETHYLDEOXYPODOPHYLLOTOXIN], for which the outcome in assay [1], in assay [2], in assay [4], in [5], in assay [7] and in assay [8] was Active. For the same compound, the mortality at 1000 µg/mL in assay [3] was 21.4%; in assay [6] it was 10%; in assay [9], 13.8%.
As to `CCc1ccc(S(=O)(=O)Oc2c(OC)cc([C@@H]3c4cc5c(cc4C[C@H]4COC(=O)[C@@H]43)OCO5)cc2OC)cc1`, the outcome in assay [1], in assay [2], in [4], in assay [5], in assay [7] and in assay [8] was Active. Further, the mortality at 1000 µg/mL in [3] stood at 35.7%; in assay [6] it was 13.3%; in [9] it was 27.6%.
